Results on 6 substances are retold here after paper PMC2196299 (The Journal of Experimental Medicine, 1997).

One test deals with T1, human TAP (Homo sapiens, UniProt Q03518+Q03519).
T1 sequence (Q03518 1-748): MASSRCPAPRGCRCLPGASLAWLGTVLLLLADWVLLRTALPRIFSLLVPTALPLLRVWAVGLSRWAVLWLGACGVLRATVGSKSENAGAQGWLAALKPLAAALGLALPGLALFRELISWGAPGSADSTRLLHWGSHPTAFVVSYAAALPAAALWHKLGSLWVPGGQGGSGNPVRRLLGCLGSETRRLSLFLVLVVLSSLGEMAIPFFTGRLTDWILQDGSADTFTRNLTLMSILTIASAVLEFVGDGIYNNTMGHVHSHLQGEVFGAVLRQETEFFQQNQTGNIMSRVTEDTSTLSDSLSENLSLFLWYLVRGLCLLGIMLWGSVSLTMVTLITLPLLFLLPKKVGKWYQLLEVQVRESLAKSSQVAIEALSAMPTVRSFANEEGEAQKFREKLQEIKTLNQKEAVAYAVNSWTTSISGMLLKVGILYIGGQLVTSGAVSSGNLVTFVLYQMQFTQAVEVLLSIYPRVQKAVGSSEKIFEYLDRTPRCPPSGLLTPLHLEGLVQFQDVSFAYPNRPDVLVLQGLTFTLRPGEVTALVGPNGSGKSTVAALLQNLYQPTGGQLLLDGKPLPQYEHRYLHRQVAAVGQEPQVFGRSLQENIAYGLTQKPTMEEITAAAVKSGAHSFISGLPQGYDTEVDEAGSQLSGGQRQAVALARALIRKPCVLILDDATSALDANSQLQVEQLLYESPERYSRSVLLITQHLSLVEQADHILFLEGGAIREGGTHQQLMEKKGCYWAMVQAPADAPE
T1 sequence (Q03519 1-686): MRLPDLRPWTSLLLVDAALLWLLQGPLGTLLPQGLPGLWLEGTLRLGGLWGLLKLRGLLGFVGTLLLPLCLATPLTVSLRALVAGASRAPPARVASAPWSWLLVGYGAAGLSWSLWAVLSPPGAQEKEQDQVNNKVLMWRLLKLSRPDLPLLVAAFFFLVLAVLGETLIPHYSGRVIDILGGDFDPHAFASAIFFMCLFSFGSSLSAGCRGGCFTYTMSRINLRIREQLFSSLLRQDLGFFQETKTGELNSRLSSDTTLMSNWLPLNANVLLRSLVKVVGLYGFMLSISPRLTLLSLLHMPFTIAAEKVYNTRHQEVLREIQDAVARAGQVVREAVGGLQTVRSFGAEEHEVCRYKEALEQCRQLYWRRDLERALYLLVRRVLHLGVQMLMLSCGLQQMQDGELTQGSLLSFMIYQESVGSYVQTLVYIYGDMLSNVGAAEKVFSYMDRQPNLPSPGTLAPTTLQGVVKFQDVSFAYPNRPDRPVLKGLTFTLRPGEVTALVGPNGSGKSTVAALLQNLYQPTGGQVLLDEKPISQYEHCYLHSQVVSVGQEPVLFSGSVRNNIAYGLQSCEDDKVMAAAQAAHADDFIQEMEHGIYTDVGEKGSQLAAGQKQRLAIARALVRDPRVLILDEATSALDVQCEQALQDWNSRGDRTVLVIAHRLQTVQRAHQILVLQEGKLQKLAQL
In words: TAP-dependent peptide translocation assay in SLO-permeabilized human cells. It is filed as cell-based. Summed up: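 Hmy2.C1R cells washed in KCl/Hepes transport buffer (pH 7.3) at 4°C, then permeabilized with streptolysin O (2 U/ml, 10 min, 37°C). 10^6 cells/sample incubated 10 min at 37°C with chloramine T-iodinated peptide library, ATP-generating system and test compound (3.3 μM, or a concentration series). Stopped with ice-cold EDTA/azide buffer, NP-40 lysed, Con A–Sepharose capture, γ counting. Percent of no-inhibitor transport, duplicates.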

In the next test the target is T2, human TAP1+2 (Homo sapiens, UniProt Q03518+Q03519).
T2 sequence (Q03518 1-748): T1 sequence (Q03518 1-748)
T2 sequence (Q03519 1-686): T1 sequence (Q03519 1-686)
It is filed as binding.

The next test deals with T3, murine TAP (Mus musculus, UniProt P21958+P36371).
T3 sequence (P21958 1-724): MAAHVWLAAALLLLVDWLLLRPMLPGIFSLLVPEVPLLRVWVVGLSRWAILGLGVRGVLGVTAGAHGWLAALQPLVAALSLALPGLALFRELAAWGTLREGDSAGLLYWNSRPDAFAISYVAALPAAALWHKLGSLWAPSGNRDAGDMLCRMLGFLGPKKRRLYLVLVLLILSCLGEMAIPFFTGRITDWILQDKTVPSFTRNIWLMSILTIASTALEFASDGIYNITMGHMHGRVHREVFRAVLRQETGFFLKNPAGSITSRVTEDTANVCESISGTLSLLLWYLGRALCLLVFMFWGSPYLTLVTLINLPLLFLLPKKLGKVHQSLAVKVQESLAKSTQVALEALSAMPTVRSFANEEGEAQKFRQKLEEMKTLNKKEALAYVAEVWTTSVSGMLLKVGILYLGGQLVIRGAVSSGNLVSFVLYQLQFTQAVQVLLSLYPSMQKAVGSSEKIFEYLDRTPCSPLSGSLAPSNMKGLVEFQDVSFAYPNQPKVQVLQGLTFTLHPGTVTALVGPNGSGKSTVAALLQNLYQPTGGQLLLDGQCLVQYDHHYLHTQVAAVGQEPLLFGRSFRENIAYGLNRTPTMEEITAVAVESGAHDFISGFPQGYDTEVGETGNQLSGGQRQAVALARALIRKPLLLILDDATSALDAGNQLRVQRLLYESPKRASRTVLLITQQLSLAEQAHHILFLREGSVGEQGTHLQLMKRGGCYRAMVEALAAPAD
T3 sequence (P36371 1-702): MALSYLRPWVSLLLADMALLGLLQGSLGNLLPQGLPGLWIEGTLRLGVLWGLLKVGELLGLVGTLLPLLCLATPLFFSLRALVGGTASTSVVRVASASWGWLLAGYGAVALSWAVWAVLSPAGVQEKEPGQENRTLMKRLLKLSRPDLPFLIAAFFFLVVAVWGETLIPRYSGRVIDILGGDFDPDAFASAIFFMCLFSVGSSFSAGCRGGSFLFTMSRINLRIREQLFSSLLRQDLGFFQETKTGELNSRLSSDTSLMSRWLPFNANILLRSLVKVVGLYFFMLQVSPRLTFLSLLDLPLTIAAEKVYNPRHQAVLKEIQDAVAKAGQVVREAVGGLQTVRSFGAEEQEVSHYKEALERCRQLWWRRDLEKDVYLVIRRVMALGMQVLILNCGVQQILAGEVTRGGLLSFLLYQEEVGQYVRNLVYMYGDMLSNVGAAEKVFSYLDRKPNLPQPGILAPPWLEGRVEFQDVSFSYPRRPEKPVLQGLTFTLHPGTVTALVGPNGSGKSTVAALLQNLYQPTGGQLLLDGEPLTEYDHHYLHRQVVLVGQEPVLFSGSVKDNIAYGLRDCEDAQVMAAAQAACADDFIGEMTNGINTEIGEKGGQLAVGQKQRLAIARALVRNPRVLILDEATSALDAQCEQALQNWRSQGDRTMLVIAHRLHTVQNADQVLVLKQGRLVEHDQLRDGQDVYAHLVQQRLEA
The conditions noted are these: cited from earlier work.

On to “1–35: peptide corresponding to residues 1–35 of ICP47”, for which, in the test with human TAP (human cell line Hmy2.C1R, chosen for the alanine scan, Fig. 3 D), the “concentration at which full inhibition had just been reached” value was 3.3 µM.

As for “^125I-labeled Tyr21 1–35 polypeptide: 1–35 polypeptide labeled with 125I at Tyr 21”, in the test with human TAP1+2, the “TAP subunits labeled by cross-linking” value is reported as “only TAP1 crosslinks”. Regarding “N-acetylated ICP47-1–53: ICP47-1–53 N-acetylated on the resin”, the “effect of N-acetylation on the ability to inhibit TAP” value with human TAP (human cell line Hmy2.C1R, compared with 1–53 polypeptide, Fig. 3 E) is recorded as “no effect”. Consider “ICP47: herpes simplex virus immediate early protein, 87–amino acid cytosolic polypeptide, inhibitor of TAP”, for which the “ability to block or inhibit mouse TAP” value with murine TAP is “inability”. rICP47: recombinant ICP47 from HSV-1: the “ability to block or inhibit mouse TAP” value in the test with murine TAP is “unable to block”.

As to “1–35 Tpa: 1–35-mer polypeptide with photoactivable phenylalanine analogue Tpa coupled to its NH2 terminus”, the “block of TAP function compared with the unmodified 1–35 polypeptide” value with human TAP (data not shown) is listed as “less efficiently”. Moreover, the “TAP subunits labeled by cross-linking” value with human TAP1+2 was “Both TAP1 and TAP2 subunits were photolabeled”.
